Bioassay records from PubChem BioAssay.
An excerpt weighted towards active compounds, which were near 1.4% of everything screened.
NR2E3 ag-1 – inhibitors of NR2E3-RetCOR corepressor binding, primary screen, NR2E3 agonist project, biochemical, TR-FRET, GST-NR2E3, biotin-RetCOR | 1536-well | inhibition of corepressor binding, % at 4.78 µM | 0.12% of 320,000 active;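 active means percent inhibition above the cutoff of mean plus 3 SD of all tested compounds, set per screening campaign, cut at about 20% in these data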;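 further: 0% = DMSO wells and 100% = biotin wells as full block of FRET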
Target sequence (Q9Y5X4 whole entry, looked up): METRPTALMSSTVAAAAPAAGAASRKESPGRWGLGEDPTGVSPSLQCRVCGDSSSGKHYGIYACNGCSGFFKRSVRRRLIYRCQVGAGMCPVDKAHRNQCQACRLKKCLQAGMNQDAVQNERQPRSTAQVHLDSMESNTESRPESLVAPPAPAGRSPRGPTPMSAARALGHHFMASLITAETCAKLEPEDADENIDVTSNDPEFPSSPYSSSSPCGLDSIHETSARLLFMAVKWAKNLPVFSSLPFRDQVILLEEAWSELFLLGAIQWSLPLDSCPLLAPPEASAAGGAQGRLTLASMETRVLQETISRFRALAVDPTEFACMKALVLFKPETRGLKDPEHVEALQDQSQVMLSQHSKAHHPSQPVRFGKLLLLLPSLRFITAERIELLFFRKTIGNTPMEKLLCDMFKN
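Material – GST-tagged NR2E3 plus biotinylated RetCOR corepressor · Quantity – NR2E3 fusion 1.35 nM · Times – 5 h incubation at 4 °C · Medium – pH 7.5 Tris-based buffer · Technique – TR-FRET, Eu(K)-anti-GST donor, streptavidin-D2 acceptor, ex 340, em 617/671 nm · Benchmarks – high control biotin, low control 0.6% DMSO · Format – 1536-well plates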
PG9 Ab binder – binders of HIV-1 gp120 antibody PG9, primary screen, biochemical, TR-FRET; HIV-1 gp120 / PG9 antibody interaction; TR-FRET gp120-PG9 antibody binding; inhibition, % at 6.7 µM; 0.43% of 360,000 active; AID 624416, 2012; in the data active means inhibition above about 8.5%
NR2E3 ag-2 – NR2E3 agonists in two-hybrid cells, primary screen, cell-based, luminescence, CHO-S, Gal4-NCOR/VP16-NR2E3; luciferase; Photoreceptor-specific nuclear receptor (Homo sapiens), Q9Y5X4; AID 602229, 2012; 0.35% of 360,000 active; inhibition of corepressor binding, % at 3.98 µM;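 active means inhibition above the mean of all tested compounds plus 3 SD, cut at about 70% in these data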;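 further: 0% = DMSO with NR2E3 transfected cells and 100% = cells lacking NR2E3 construct; higher means lower luciferase signal from less NR2E3 corepressor binding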
Rev-erbA mod – modulators of Rev-erb alpha DNA binding, primary screen, biochemical, FITC-DNA, fluorescence polarization, uHTS; Nuclear receptor subfamily 1 group D member 1 (Homo sapiens), P20393; Rev-erbα–FITC-DNA binding, 90 min; activity, % at 10 µM; 0.79% of 370,000 active; AID 1259318, 2017;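 active means activity above about 14%, limit read from the data; passing the limit was not always enough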;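 further: 0% = DMSO wells with 35 nM protein and 100% = DMSO wells with 750 nM protein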
NR1D1 mod conf – modulators of Rev-erb alpha DNA binding, confirmation, biochemical, FITC-DNA, fluorescence polarization, single point; shares compounds with Rev-erbA mod; 90 min; activation, % at 25 µM; 61% of 3,000 active; AID 1259319, 2017;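 active means activation at or above a set limit, or at least 3 SD above the negative control mean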;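 further: 0% = 35 nM protein with DMSO and 100% = 750 nM protein high control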
RORg DNA counter – modulation of RORgamma DNA binding, dose response, counter-screen for Rev-erb alpha modulator project, biochemical, fluorescence polarization, FITC-DNA. shares compounds with Rev-erbA mod. purified RORgamma protein-FITC-DNA binding. IC50, µM. 8% of 910 active;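 active means Compounds whose fitted half-maximal concentration for disrupting protein-DNA binding is below 10 micromolar; the record names Rev-erb in its text, so the target is in doubt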
* hit, by the source's call; x = no result shown.

SMILES | NR2E3 ag-1 | PG9 Ab binder | NR2E3 ag-2 | Rev-erbA mod | NR1D1 mod conf | RORg DNA counter
O=C(Cn1cnc2sc(-c3ccccc3)cc2c1=O)NCc1ccccc1 | -2.1 | -0.9 | -49.4 | -8.5 | x | x
COc1ccc(NC(=O)CNC(=O)Cc2cccc3ccccc23)cc1 | x | -2.6 | -10.2 | 4.2 | x | x
CCCN1C(=O)/C(=C/c2ccc(N3CCOCC3)cc2)NC1=S | -3.5 | -4.8 | 4.4 | 13.8 | x | x
CC(C)Nc1nc(-c2cccnc2)nc(-c2ccccc2)c1C#N | -2.0 | 0.3 | -24.0 | 22.6* | 0.8 | x
CCN(CC)c1ccc(/C=C(/C#N)C(=O)NCc2ccccc2)o1 | -3.9 | -14.1 | -80.0 | 25.0* | 5.7 | x
CS(=O)(=O)c1ccc(OC[C@@H](O)CN2CCC(C(O)(c3ccccc3)c3ccccc3)CC2)cc1 | x | x | x | 2.5 | x | x
COC(=O)c1cccc(C23CC4(C2)[C@H](CN(C)[C@@H]4c2ccccc2)C3c2ccccc2)c1 (stereo partly specified) | 5.1 | 0.0 | -5.8 | 22.1* | 41.4* | x
COc1ccc(-c2nnn3c2Cn2c4ccccc4c(=O)n2[C@@H](C(C)C)C3)cc1 | x | x | x | 9.3 | x | x
COc1ccc(C(=O)Nc2nc(C)c(C(C)=O)s2)cc1S(=O)(=O)N1CCOCC1 | 3.5 | -0.1 | -28.7 | 57.9* | 143.8* | >40
CCOC(=O)c1ccc(N/C=C\C(=O)c2cccc(OC)c2)cc1 | 1.6 | 2.2 | -45.3 | 26.6* | 4.7 | x
NS(=O)(=O)c1ccc(CNC(=O)c2cc(-c3ccccn3)nc3ccc(Cl)cc23)cc1 | -171.9 | 7.2 | -7.1 | 23.2* | 18.7* | x
CN(CCO)c1ccc2c(c1)Oc1ccccc1CN(Cc1cn(Cc3ccc(F)cc3)nn1)S2(=O)=O | x | x | x | -9.9 | x | x
Cc1c(C#N)c(O)[nH]c(=O)c1N=Nc1ccc(S(N)(=O)=O)cc1 | 3.2 | -1.6 | -9.8 | 26.4* | 17.3* | x
COc1ccc(C(=O)c2c[nH]c(C(=O)NCc3cccs3)c2)cc1 | -0.4 | -0.1 | -23.5 | 42.6* | 62.9* | >40
CCOc1ccc(-c2nn3c(-c4ccccc4)nnc3s2)cc1 | 1.2 | -0.4 | -7.0 | -9.6 | x | x
Cc1cc(=O)nc2c3ccccc3n(C(C)C(=O)NCCC(C)C)n12 (stereo unspecified) | 3.4 | -3.3 | 12.2 | -0.7 | x | x
CCn1c(=O)cc(OCC(=O)N2CCCCCC2)c2ccccc21 | -0.7 | 0.9 | -3.4 | -3.0 | x | x
COC(=O)c1ccc(Cn2ccc3ccc(-c4ccc5ccn(C(=O)c6ccccc6OC)c5c4)cc32)cc1 | x | x | x | 47.0* | 71.6* | >40
COC(=O)[C@H]1C[C@@]2(CC=C(C)C)c3ccccc3N(C(=O)OC(C)(C)C)[C@H]2N1C(=O)OC(C)(C)C | x | x | x | -5.4 | x | x
O=C(Nc1ccc(C(O)(C(F)(F)F)C(F)(F)F)cc1)c1ccc(F)cc1Cl | x | x | x | -6.3 | x | x
N#Cc1ccc(-c2ccc(F)cc2)nc1SCC(=O)Nc1sc2c(c1C#N)CCC2 | 1.9 | -0.4 | -7.9 | 31.7* | 20.9* | x
COc1ccc(NC(=O)NNC(=O)COc2ccc3cc(Br)ccc3c2)cc1 | x | 1.2 | -1.7 | 15.7* | 7.7 | x
CC1(C)Cc2c(sc(NC(=O)COc3ccc(Cl)cc3)c2C(N)=O)C(C)(C)N1 | 2.4 | 0.0 | 3.0 | 16.4* | -1.3 | x
Cc1oc2c(C)c(O)ccc2c(=O)c1-c1ccc2ccccc2n1 | -2.2 | 3.0 | -24.0 | 22.6* | 19.9* | x
Cc1cc(NC(=O)COC(=O)C2CC(=O)N(c3ccc(Cl)cc3)C2)no1 (stereo unspecified) | 2.1 | 0.0 | -6.6 | 22.4* | -7.9 | x
